From ChEMBL document CHEMBL4622933, “Targeting the TS dimer interface in bifunctional Cryptosporidium hominis TS-DHFR from parasitic protozoa: Virtual screening identifies novel TS allosteric inhibitors” (Bioorg Med Chem Lett, 2020) come the findings set out here.

The subject of series [1] is Cryptosporidium hominis. Description: Inhibition of Cryptosporidium hominis thymidylate synthase assessed as H2F formation at 500 uM preincubated for 30 mins followed by addition of radiolabelled CH2H4F and dUMP by HPLC-coupled flow scintillation analysis relative to control. The procedure, abridged:
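Bifunctional C. hominis TS-DHFR is preincubated with compound for 30 min, then dUMP and radiolabelled CH2H4F are added to start the reaction. TS turnover of CH2H4F to H2F is followed by HPLC with radioactivity flow detection, and results are expressed as % inhibition.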

A short description of series [2]: Inhibition of Cryptosporidium hominis thymidylate synthase assessed as H2F formation preincubated for 30 mins followed by addition of radiolabelled CH2H4F and inactive dUMP by HPLC-coupled flow scintillation analysis.
The target in series [3] is Thymidylate synthase (TS) (Homo sapiens, UniProt P04818). In words: Inhibition of human TS at 500 uM relative to control. The following applies: human thymidylate synthase enzyme (single protein). The procedure, abridged:
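Human TS enzyme is incubated with compound in the absence of dUMP, then TS activity is measured.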

The nature of series [4]: Selectivity index, ratio of inhibition of human TS to inhibition of Cryptosporidium hominis thymidylate synthase-dihydrofolate reductase.
The subject of series [5] is Cryptosporidium hominis. In words: Inhibition of Cryptosporidium hominis dihydrofolate reductase assessed as H4F formation at 500 uM preincubated for 30 mins followed by addition of radiolabelled H2F and dUMP by HPLC-coupled flow scintillation analysis relative to control. The procedure, abridged:
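DHFR activity of bifunctional C. hominis TS-DHFR uses a radiometric assay. Conversion of radiolabelled H2F to H4F is followed by HPLC, and % inhibition is reported. The assay is run as a counter-screen for compound aggregation and nonspecific effects.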

Series [6] can be described thus: Inhibition of Cryptosporidium hominis thymidylate synthase assessed as H2F formation preincubated for 30 mins followed by addition of radiolabelled CH2H4F and active dUMP by HPLC-coupled flow scintillation analysis.

Active and inactive are the calls of the source. The calls are words filed in the database; no cut-off is given here.

Thymidylate synthase (TS), sequence (P04818 whole entry): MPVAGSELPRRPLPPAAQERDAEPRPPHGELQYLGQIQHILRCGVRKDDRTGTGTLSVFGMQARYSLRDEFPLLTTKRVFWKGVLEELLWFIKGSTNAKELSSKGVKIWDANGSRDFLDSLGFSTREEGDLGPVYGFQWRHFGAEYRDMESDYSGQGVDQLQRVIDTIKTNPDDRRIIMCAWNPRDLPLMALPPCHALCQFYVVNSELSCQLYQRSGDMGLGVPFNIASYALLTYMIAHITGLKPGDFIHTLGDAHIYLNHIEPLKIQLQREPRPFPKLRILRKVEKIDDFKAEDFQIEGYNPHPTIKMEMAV

With `OC(CNCc1ccc2c(c1)OCO2)COc1ccc(Br)cc1` (centres undefined), the inhibition (as a rule, the drop in the measured response relative to a control, in per cent) in the series on Cryptosporidium hominis [1] turned out to be 26%.

Turning to `O=C(O)CCC(=O)Nc1ccc(S(=O)(=O)Nc2ccc(C(F)(F)F)cc2)cc1`, the inhibition entry in the series with Cryptosporidium hominis [1] was “inactive”.

Regarding `Cc1cc(Cl)cc(Br)c1OCC(O)CNCc1ccc2c(c1)OCO2` (centres undefined), the figures for the inhibition in the series with Cryptosporidium hominis [1] and in the series with Cryptosporidium hominis [5] were 83% and 19%, respectively. In addition, the concentration for half-maximal inhibition (IC50) (in general, the concentration needed to halve the response being measured) in series [2] was determined as 172 µM; in series [6] it was 304 µM. Also, the inhibition at 500 µM in series [3] was 50%. For the same compound, in series [4], the Ratio came out at 2.

Turning to `COc1cc(NC(=O)NCc2cccnc2)cc(C(F)(F)F)c1`, the inhibition in the series with Cryptosporidium hominis [1] was 46%.

Consider `Cc1ccccc1-n1c(=O)n(Cc2ccc(C(=O)O)cc2)c(=O)c2[nH]cnc21`, for which the inhibition in the series with Cryptosporidium hominis [1] was below 5%.

Turning to `COc1ccc(Cn2c(=O)c3[nH]cnc3n(-c3cccc([S+](C)[O-])c3)c2=O)cc1` (centres undefined), in the series with Cryptosporidium hominis [1], the inhibition is below 5%.

Turning to `COc1ccccc1OCC(O)CNCc1ccc2c(c1)OCO2` (centres undefined), in the series with Cryptosporidium hominis [1], the inhibition was below 5%.

On to `OC(CNCc1ccc2c(c1)OCO2)COc1ccc(Cl)c(Cl)c1` (centres undefined), for which the inhibition in the series with Cryptosporidium hominis [1] was determined as 83%; in the series with Cryptosporidium hominis [5], 60%.

In the case of `OC(CNCc1ccc2c(c1)OCO2)COc1ccc(-c2csnn2)cc1` (centres undefined), the figures for the inhibition in the series on Cryptosporidium hominis [1] and in the series on Cryptosporidium hominis [5] were 76% and 6%, respectively.

Consider `OC(CNCc1ccc2c(c1)OCO2)COc1ccc(-c2ccccc2)cc1` (centres undefined), for which the inhibition in the series on Cryptosporidium hominis [1] stood at 87%; in the series on Cryptosporidium hominis [5], 26%.

With `OC(CNCc1ccc2c(c1)OCO2)CSc1ccccc1` (centres undefined), the inhibition with Cryptosporidium hominis [1] amounted to 34%.

Regarding `COc1cc(C(=O)O)ccc1OCC(O)CNCc1ccc2c(c1)OCO2` (centres undefined), the inhibition in the series with Cryptosporidium hominis [1] is below 5%.

In the case of `CCOC(=O)CNC(=O)CSc1nc2ccccc2c(=O)[nH]1`, the inhibition result with Cryptosporidium hominis [1] was “inactive”.

Turning to `CC(C)(CC(=O)O)CC(=O)NCc1c(Cl)cccc1Oc1ccccc1`, in the series with Cryptosporidium hominis [1], the inhibition entry was “inactive”.

With `OC(CNCc1ccc2c(c1)OCO2)COc1ccc(F)cc1` (centres undefined), in the series on Cryptosporidium hominis [1], the inhibition amounted to 7%.

`COc1cc(C(C)=O)ccc1OCC(O)CNCc1ccc2c(c1)OCO2` (centres undefined): in the series with Cryptosporidium hominis [1], the inhibition came out at 20%.

For the compound `CC(=O)c1ccc(OCC(O)CNCc2ccc3c(c2)OCO3)cc1` (centres undefined), in the series with Cryptosporidium hominis [1], the inhibition worked out at 55%.

On to `CCCCNC1N=C(c2ccccc2)c2ccccc2N(C)C1=O` (centres undefined), for which, in the series on Cryptosporidium hominis [1], the inhibition was found to be 15%.

As to `Cc1ccc(C)c(OCC(O)CNCc2ccc3c(c2)OCO3)c1C` (centres undefined), in the series on Cryptosporidium hominis [1], the inhibition is 48%.

With `Cc1ccc(OCC(O)CNCc2ccc3c(c2)OCO3)cc1C` (centres undefined), the inhibition with Cryptosporidium hominis [1] is 55%.

Regarding `OC(CNCc1ccc2c(c1)OCO2)CSc1cccs1` (centres undefined), in the series on Cryptosporidium hominis [1], the inhibition was determined as 43%.
